Data: ChEMBL document CHEMBL3217724, “Synthesis and evaluation of a series of benzothiophene acrylonitrile analogs as anticancer agents” (Medchemcomm, 2013)
The source made the active and inactive calls. The calls are words filed in the database; no cut-off is given here.

Assays:
LLC-PK1 [1] = experiment: Growth inhibition of pig LLC-PK1 cells expressing MDR1 by Alamar Blue assay; type: functional; conditions: Sus scrofa
Summary of the method: (§1)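 Porcine epithelial L-MDR1 (P-gp expressing) cells and their non-expressing parent line were exposed to compound for 72 h. Viability was read with AlamarBlue dye and GI50 derived. P-gp expression was verified by Western blot with β-actin as loading control. The resistance ratio compares GI50 in MDR1 versus parent cells.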

PC-3 [2] = experiment: Growth inhibition of human PC3 cells after 72 hrs by Alamar Blue assay; type: functional; conditions: PC-3, 72 h
Summary of the method: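 PC3 prostate cancer cells and docetaxel-resistant PC3-DR cells were exposed to drug for 72 hours in 96-well format. Viability was read with AlamarBlue dye and GI50 derived. Resistance is the GI50 in PC3-DR over the GI50 in parental PC3.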

Tubulin (Homo sapiens) = Tubulin (Homo sapiens) (UniProt P68371+Q9H4B7+P0DPH7+P68366+Q13509+Q71U36+P04350+Q3ZCM7+P07437+P68363+Q9BQE3+Q6PEY2+Q13885+Q9BVA1+Q9BUF5); conditions: 5 uM
[3] = Growth inhibition of P-gp expressing human NCI-ADR-RES cells by Alamar Blue assay; type: functional
Summary of the method: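 72-h cytotoxicity in 96-well plates with AlamarBlue viability dye, giving GI50. Line 1 uses docetaxel-resistant PC3 prostate cells (PC3-DR), and line 2 uses NCI/ADR-Res ovarian cells. P-gp expression in both was confirmed by Western blot, with β-actin as the loading control.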

[4] = Growth inhibition of human OVCAR8 cells by Alamar Blue assay; type: functional; conditions: OVCAR-8
Summary of the method: (§2)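 Cell viability was read with AlamarBlue dye in 96-well format and GI50 values derived, to assess P-gp effects. Cells were P-gp-expressing NCI/ADR-Res ovarian cancer cells and L-MDR1 porcine epithelial cells, each with its non-expressing parent line. P-gp expression was confirmed by Western blot with β-actin as loading control. Resistance is the GI50 in the P-gp line over the GI50 in the parent line.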

OVCAR-8 = experiment: Resistance factor, ratio of GI50 for P-gp expressing NCI-ADR-RES cells to GI50 for human OVCAR8 cells; type: functional; summary of the method: as §2
LLC-PK1 [5] = experiment: Resistance factor, ratio of GI50 for pig LLC-PK1 cells expressing MDR1 to GI50 for pig LLC-PK1 cells; design: species or system Sus scrofa; summary of the method: as §1
PC-3 [6] = experiment: Induction of beta tubulin de-stabilization in human PC3 cells at 10 nM after 24 hrs by DAPI-staining based immunofluorescence assay; type: cell-based
Summary of the method: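 PC3 cells were treated for 24 hours with the test agent at 1, 10 or 100 nM, or with 10 nM docetaxel or vinblastine as stabilizing and destabilizing references. Cells were immunostained for beta-tubulin (green) with DAPI nuclear counterstain (blue) and the microtubule staining pattern imaged.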

[7] = Growth inhibition of pig LLC-PK1 cells by Alamar Blue assay; type: cell-based, Sus scrofa; summary of the method: as §2
HCT-116 = experiment: Growth inhibition of human HCT116 cells; type: functional
Summary of the method: (§3)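 NCI 60-human-cancer-cell-line panel, five-dose screen after a preliminary screen. GI50 is the molar concentration giving 50% growth inhibition.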

RPMI-8226 = experiment: Growth inhibition of human RPMI8226 cells; type: functional; summary of the method: as §3
NCI-H226 = experiment: Growth inhibition of human NCI-H226 cells; type: functional; summary of the method: as §3
A498 = experiment: Growth inhibition of human A498 cells; type: functional; summary of the method: as §3
IGROV-1 = experiment: Growth inhibition of human IGROV1 cells; type: functional; summary of the method: as §3
MDA-MB-435 = experiment: Growth inhibition of human MDA-MB-435 cells; type: functional; summary of the method: as §3
SK-OV-3 = experiment: Growth inhibition of human SKOV3 cells; type: functional
Summary of the method: (§4)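 NCI 60-cell-line panel, five-dose screen; GI50 is the molar concentration giving 50% growth inhibition.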

ACHN = experiment: Growth inhibition of human ACHN cells; type: functional; summary of the method: as §3
[8] = Growth inhibition of human SF295 cells; type: functional; conditions: SF-295; summary of the method: as §3
SR = experiment: Growth inhibition of human SR cells; type: functional; summary of the method: as §4
A549 = experiment: Growth inhibition of human A549 cells; type: functional; summary of the method: as §3
Malme-3M = experiment: Growth inhibition of human MALME-3M cells; type: functional; summary of the method: as §3
[9] = Growth inhibition of human HOP92 cells; type: functional; conditions: HOP-92; summary of the method: as §3
M14 = experiment: Growth inhibition of human M14 cells; type: functional; summary of the method: as §3
NCI-H23 = experiment: Growth inhibition of human NCI-H23 cells; type: functional; summary of the method: as §3
[10] = Growth inhibition of human OVCAR3 cells; type: functional; conditions: OVCAR-3; summary of the method: as §3
MCF7 = experiment: Growth inhibition of human MCF7 cells; type: functional; summary of the method: as §3
[11] = Growth inhibition of human HCC2998 cells; type: functional; conditions: HCC 2998; summary of the method: as §3
[12] = Growth inhibition of human UACC62 cells; type: functional; conditions: UACC-62; summary of the method: as §4
DU-145 = experiment: Growth inhibition of human DU145 cells; type: functional; summary of the method: as §3
KM12 = experiment: Growth inhibition of human KM12 cells; type: functional; summary of the method: as §3
[13] = Growth inhibition of human OVCAR4 cells; type: functional; conditions: OVCAR-4; summary of the method: as §3
SK-MEL-28 = experiment: Growth inhibition of human SK-MEL-28 cells; type: functional; summary of the method: as §3
[14] = Growth inhibition of human OVCAR5 cells; type: functional; conditions: OVCAR-5; summary of the method: as §3
[15] = Growth inhibition of human RXF393 cells; type: functional; conditions: RXF 393; summary of the method: as §3
[16] = Growth inhibition of human BT549 cells; type: functional; conditions: BT-549; summary of the method: as §3
HT-29 = experiment: Growth inhibition of human HT-29 cells; type: functional; summary of the method: as §3
COLO 205 = experiment: Growth inhibition of human COLO205 cells; type: functional; summary of the method: as §3
SNB-19 = experiment: Growth inhibition of human SNB19 cells; type: functional; summary of the method: as §4
SK-MEL-5 = experiment: Growth inhibition of human SK-MEL-5 cells; type: functional; summary of the method: as §3
SN12C = experiment: Growth inhibition of human SN12C cells; type: functional; summary of the method: as §4
K562 = experiment: Growth inhibition of human K562 cells; type: functional; summary of the method: as §3
U-251 = experiment: Growth inhibition of human U251 cells; type: functional; summary of the method: as §4
[17] = Growth inhibition of human NCI-ADR-RES cells; type: functional; summary of the method: as §3
786-0 = experiment: Growth inhibition of human 786-0 cells; type: functional; summary of the method: as §3
NCI-H460 = experiment: Growth inhibition of human NCI-H460 cells; type: functional; summary of the method: as §3
[18] = Growth inhibition of human Hs578T cells; type: functional; conditions: Hs-578T; summary of the method: as §3
HOP-62 = experiment: Growth inhibition of human HOP62 cells; type: functional; summary of the method: as §3
[19] = Growth inhibition of human OVCAR8 cells; type: functional; conditions: OVCAR-8; summary of the method: as §3
CAKI-1 = experiment: Growth inhibition of human Caki1 cells; type: functional; summary of the method: as §3
NCI-H522 = experiment: Growth inhibition of human NCI-H522 cells; type: functional; summary of the method: as §3
[20] = Growth inhibition of human MOLT4 cells; type: functional; conditions: MOLT-4; summary of the method: as §3
[21] = Growth inhibition of human UO31 cells; type: functional; conditions: UO-31; summary of the method: as §4
HL-60(TB) = experiment: Growth inhibition of human HL-60(TB) cells; type: functional; summary of the method: as §3
SNB-75 = experiment: Growth inhibition of human SNB75 cells; type: functional; summary of the method: as §4
[22] = Growth inhibition of human EKVX cells; type: functional; summary of the method: as §3
T47D = experiment: Growth inhibition of human T47D cells; type: functional; summary of the method: as §4
[23] = Growth inhibition of human UACC257 cells; type: functional; conditions: UACC-257; summary of the method: as §4
SF-268 = experiment: Growth inhibition of human SF268 cells; type: functional; summary of the method: as §3
CCRF-CEM = experiment: Growth inhibition of human CCRF-CEM cells; type: functional; summary of the method: as §3
[24] = Growth inhibition of human HCT15 cells; type: functional; conditions: HCT-15; summary of the method: as §3
NCI-H322M = experiment: Growth inhibition of human NCI-H322M cells; type: functional; summary of the method: as §3
TK-10 = experiment: Growth inhibition of human TK10 cells; type: functional; summary of the method: as §4
MDA-MB-231 = experiment: Growth inhibition of human MDA-MB-231 cells; type: functional; summary of the method: as §3
SW-620 = experiment: Growth inhibition of human SW620 cells; type: functional; summary of the method: as §4
[25] = Growth inhibition of human SF539 cells; type: functional; conditions: SF-539; summary of the method: as §3
[26] = Growth inhibition of human LOXIMVI cells; type: functional; conditions: LOX IMVI; summary of the method: as §3
PC-3 [27] = experiment: Growth inhibition of human PC3 cells; type: functional; summary of the method: as §3
SK-MEL-2 = experiment: Growth inhibition of human SK-MEL-2 cells; type: functional; summary of the method: as §3

CC[C@]1(O)C[C@@H]2CN(CCc3c([nH]c4ccccc34)[C@@](C(=O)OC)(c3cc4c(cc3OC)N(C)[C@H]3[C@@](O)(C(=O)OC)[C@H](OC(C)=O)[C@]5(CC)C=CCN6CC[C@]43[C@@H]65)C2)C1 [VINBLASTINE]
GI50 (LLC-PK1 [1]): 0.0868 µM
GI50 (PC-3 [2]): 0.0052 µM
inhibition (Tubulin (Homo sapiens)): Active
GI50 [3]: 1.4 µM
GI50 [4]: 0.0028 µM
RatioGI50 (OVCAR-8): 500
RatioGI50 (LLC-PK1 [5]): 58
Activity (PC-3 [6]): Active
GI50 [7]: 0.0015 µM

COc1ccc(/C(C#N)=C/c2cc3ccccc3s2)cc1OC
GI50 (HCT-116): 0.0411 µM
GI50 (RPMI-8226): 0.0298 µM
GI50 (NCI-H226): > 0.1 µM
GI50 (A498): 0.0266 µM
GI50 (IGROV-1): 0.0618 µM
GI50 (MDA-MB-435): 0.01 µM
GI50 (SK-OV-3): 0.0634 µM
GI50 (ACHN): 0.0854 µM
GI50 [8]: 0.01 µM
GI50 (SR): 0.01 µM
GI50 (A549): 0.07 µM
GI50 (Malme-3M): > 0.1 µM
GI50 [9]: > 0.1 µM
GI50 (M14): 0.0611 µM
GI50 (NCI-H23): 0.0579 µM
GI50 [10]: 0.022 µM
GI50 (MCF7): 0.0478 µM
GI50 [11]: 0.0665 µM
GI50 [12]: 0.0459 µM
GI50 (DU-145): 0.0366 µM
GI50 (KM12): 0.01 µM
GI50 [13]: > 0.1 µM
GI50 (SK-MEL-28): > 0.1 µM
GI50 [14]: 0.05 µM
GI50 [15]: 0.0909 µM
GI50 [16]: 0.0283 µM
GI50 (HT-29): 0.0318 µM
GI50 (COLO 205): 0.0361 µM
GI50 (SNB-19): 0.0444 µM
GI50 (SK-MEL-5): 0.021 µM
GI50 (SN12C): 0.0136 µM
GI50 (K562): 0.0354 µM
GI50 (U-251): 0.064 µM
GI50 [17]: 0.0105 µM
GI50 (786-0): 0.0337 µM
GI50 (NCI-H460): 0.0354 µM
GI50 [18]: 0.03 µM
GI50 (HOP-62): 0.047 µM
GI50 [19]: 0.0251 µM
GI50 (CAKI-1): 0.0827 µM
GI50 (NCI-H522): 0.01 µM
GI50 [20]: 0.0535 µM
GI50 [21]: 0.0187 µM
GI50 (HL-60(TB)): 0.0222 µM
GI50 (SNB-75): 0.0137 µM
GI50 [22]: 0.0908 µM
GI50 (T47D): > 0.1 µM
GI50 [23]: > 0.1 µM
GI50 (SF-268): 0.0452 µM
GI50 (CCRF-CEM): 0.0286 µM
GI50 [24]: 0.0482 µM
GI50 (NCI-H322M): 0.0315 µM
GI50 (TK-10): 0.0452 µM
GI50 (MDA-MB-231): 0.0269 µM
GI50 (SW-620): 0.0242 µM
GI50 [25]: 0.0106 µM
GI50 [26]: 0.0607 µM
GI50 (PC-3 [27]): 0.0297 µM
GI50 (SK-MEL-2): > 0.1 µM
